Data reported in ChEMBL document CHEMBL4396965.

Assays:
[1] = (§1) Antiviral activity against Influenza A virus (H1N1) harboring PR8-GLuc infected in human A549 cells assessed as reduction in virus-induced cytopathic effect treated post viral infection for 1 hr by luciferase reporter gene assay; type: functional, cell-based, H1N1 subtype; details: A549, 1 h
How it was run: (§2)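 A549 cells seeded 40,000/well, incubated overnight 37 °C 5% CO2, then infected with PR8-GLuc (H1N1) at 0.1 MOI for 1 h; unbound virus removed by two acidic (PBS pH 2.2) and three neutral (PBS pH 7.4) washes. Initial screen at one concentration below maximum non-toxic concentration; those reaching 50% inhibition retested in dose response for EC50 and EC90.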

H1N1 subtype = assay: as §1; type: functional, cell-based; how it was run: as §2

Row | Compound | EC50 [1] [µM] | EC90 (H1N1 subtype) [µM]
1 | Cc1csc2c(N[C@H]3C4C=CC(CC4)[C@@H]3C(=O)O)nc(-c3c[nH]c4ncc(F)cc34)nc12 (stereo partly drawn) | 0.029 | 
2 | O=C(O)C12CC3CC(CC(Nc4nc(-c5c[nH]c6ncc(F)cc56)ncc4F)(C3)C1)C2 | 0.95 | 
3 | O=C(O)[C@H]1C2C=CC(CC2)[C@@H]1Nc1nc2cnc(-c3c[nH]c4ncc(F)cc34)nc2s1 (stereo partly drawn) | > 100 | 
4 | O=C(O)[C@H]1C2CCC(C3CC32)[C@@H]1Nc1nc(-c2c[nH]c3ncc(F)cc23)ncc1F (stereo partly drawn) | 0.05 | 
5 | O=C(O)[C@H]1C2C=CC(C2)[C@@H]1Nc1nc(-c2c[nH]c3ncc(F)cc23)ncc1F (stereo partly drawn) | 0.05 | 
6 | O=C(O)[C@H]1C2C=CC(CC2)[C@@H]1Nc1nc(-c2n[nH]c3ncc(F)cc23)ncc1F (stereo partly drawn) | 0.016 | 
7 | Cn1cnc2c(N[C@H]3C4C=CC(CC4)[C@@H]3C(=O)O)nc(-c3c[nH]c4ncc(F)cc34)nc21 (stereo partly drawn) | 0.4 | 
8 | Cc1cc2nc(-c3c[nH]c4ncc(F)cc34)nc(N[C@H]3C4C=CC(CC4)[C@@H]3C(=O)O)c2s1 (stereo partly drawn) | 0.027 | 
9 | O=C(O)[C@H]1C2C=CC(CC2)[C@@H]1Nc1nc(-c2c[nH]c3ncc(F)cc23)nc2ccsc12 (stereo partly drawn) | 0.017 | 
10 | O=C(O)[C@H]1C2C=CC(CC2)[C@@H]1c1nnc2c(F)cnc(-c3c[nH]c4ncc(F)cc34)n12 (stereo partly drawn) | > 40 | 
11 | O=C(O)[C@H]1C2C=CC(CC2)[C@@H]1Nc1nc(-c2c[nH]c3ncc(F)cc23)ncc1F (stereo partly drawn) | 0.007 | 
12 | O=C(O)[C@H]1C2C=CC(CC2)[C@@H]1Nc1nc(-c2n[nH]c3ncc(F)cc23)nc2sccc12 (stereo partly drawn) | 0.012 | 
13 | Cn1cnc2nc(-c3c[nH]c4ncc(F)cc34)nc(N[C@H]3C4C=CC(CC4)[C@@H]3C(=O)O)c21 (stereo partly drawn) | > 10 | 
14 | O=C(O)[C@H]1C2C=CC(CC2)[C@@H]1Nc1nc(-c2n[nH]c3ncc(F)cc23)nc2ccsc12 (stereo partly drawn) | 0.042 | 
15 | O=C(O)[C@H]1C2CCC(CC2)[C@@H]1Nc1nc(-c2c[nH]c3ncc(F)cc23)ncc1F [PIMODIVIR] | 0.004 | 0.027
16 | O=C(O)[C@H]1C2C=CC(CC2)[C@@H]1Nc1nc(-c2c[nH]c3ncc(F)cc23)nc2sccc12 (stereo partly drawn) | 0.0065 | 
17 | O=C(O)[C@H]1C2C=CC(CC2)[C@@H]1Nc1cc2nncn2c(-c2c[nH]c3ncc(F)cc23)n1 (stereo partly drawn) | 0.68 | 
